An excerpt weighted towards active compounds, which were near 4.6% of everything screened.
CHO parental Ca: ATP-evoked calcium signal inhibitors, parental CHO, primary screen, counter-screen for OX1R antagonist project, cell-based, fluorescence, Fluo-8 calcium dye; parental CHO-K1, ATP-induced calcium, Fluo-8 fluorescence; 0.63% of 330,000 active; inhibition, % at 5.6 µM;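 active means inhibition above that plate's mean sample inhibition plus 3 SD, cut at about 26% in these data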;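 further: 0% = ATP-challenged DMSO wells and 100% = DMSO wells without ATP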
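Material: parental CHO cells / Compound: single nominal dose of 5.6 µM per compound / Signal: Fluo-8 fluorescence / Replicates: singlicate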
GPR7 antag: GPR7 receptor antagonists, primary screen, cell-based, fluorescence, single concentration; inhibition, % at 4.4 µM; Neuropeptides B/W receptor type 1 (Homo sapiens), P48145; GPR7-expressing cells, fluorescence antagonist assay; 1.1% of 290,000 active; in the data active means inhibition above about 16%, passing the limit was not always enough;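 further: cells stimulated with the agonist NPW; 0% = agonist with vehicle and 100% = vehicle without agonist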
Target sequence (P48145 whole entry, looked up): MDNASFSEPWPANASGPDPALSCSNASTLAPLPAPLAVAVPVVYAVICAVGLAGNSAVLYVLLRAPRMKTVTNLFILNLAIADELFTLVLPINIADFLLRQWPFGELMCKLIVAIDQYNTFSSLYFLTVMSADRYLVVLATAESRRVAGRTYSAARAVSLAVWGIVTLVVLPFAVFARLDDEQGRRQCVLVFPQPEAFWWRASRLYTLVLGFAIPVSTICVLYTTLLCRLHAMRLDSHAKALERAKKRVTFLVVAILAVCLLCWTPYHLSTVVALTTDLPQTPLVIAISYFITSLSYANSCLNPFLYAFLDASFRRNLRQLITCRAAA
OX1R antag-1: OX1R (HCRTR1) antagonists, primary screen, fluorescence, CHO/OX1R cells, Fluo-8 calcium, orexin A; 0.43% of 330,000 active; inhibition, % at 5 µM; Orexin/Hypocretin receptor type 1 (Homo sapiens), O43613; Fluo-8 calcium fluorescence;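 active means inhibition above its plate's threshold, mean inhibition of all tested compounds on the plate plus 3 SD, cut at about 37% in these data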;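 further: 0% = orexin A challenge wells and 100% = SB-334867-A antagonist wells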
TAAR1 ag: human TAAR1 agonists, primary screen, Fluo-8 calcium fluorescence, CHO RD-HGA16 cells; Trace amine-associated receptor 1 (Homo sapiens), Q96RJ0; activation, % at 3 µM; AID 624467, 2012; vehicle wells 0%, saturating PEA agonist 100%; 0.99% of 360,000 active;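 active means activation above the mean activation of all test compounds in the run plus 3 SD, cut at about 38% in these data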
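Assay system: CHO-derived RD-HGA16 cells with stable Gα16 and human TAAR1; timing: 17-24 h seeding, 75 min 37 °C dye, 30 min RT; read-out: % activation from peak over basal fluorescence ratio, DMSO-to-PEA scaled; measured by: kinetic Fluo-8 calcium fluorescence; benchmarks: low control DMSO, high control PEA (EC100); doses: 3 µM single concentration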
OX1R antag-2: antagonists of human orexin 1 receptor (OX1R); Orexin/Hypocretin receptor type 1 (Homo sapiens), O43613; OX1R-expressing cells, FRET antagonist read-out; inhibition, % at 6.6 µM; 1.8% of 330,000 active; AID 485270, 2010; in the data active means inhibition mostly above about 38%, no sharp cut-off; inactive means mostly below about 40%;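 further: 0% = agonist challenge alone and 100% = reference antagonist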
TAAR1 antag: human TAAR1 antagonists, primary screen, Fluo-8 calcium fluorescence, CHO RD-HGA16 cells. Trace amine-associated receptor 1 (Homo sapiens), Q96RJ0. antagonist. inhibition, % at 3 µM. 1.5% of 360,000 active;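 active means inhibition above a per-plate cutoff, the mean inhibition of test compounds on that plate plus 3 SD, cut at about 49% in these data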;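 further: 0% = DMSO plus EC80 beta-PEA response and 100% = DMSO alone without agonist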
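Assay system: RD-HGA16 CHO cells with stable hTAAR1 and Gα16 / Reagent: EC80 β-phenethylamine stimulus / Doses: 3 µM, single point / Timing: dye loading 75 min at 37 °C, then 30 min room temperature / Measured by: Fluo-8 intracellular calcium dye fluorescence, real-time kinetic reads / Controls: vehicle wells and EC80 agonist wells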
TAAR1 ag conf: human TAAR1 agonists, retest of hits, confirmation, Fluo-8 calcium fluorescence, CHO RD-HGA16 cells; shares compounds with TAAR1 ag; scaled: DMSO 0%, maximal phenethylamine 100%; activation, % at 3 µM; 82% of 2,400 active; AID 651783, 2012;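 active means activation above a cutoff set at the run's mean compound activation plus 3 SD, cut at about 39% in these data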
Ga16 ag counter: nonselective calcium mobilization agonists, CHO-Ga16 cells, counter-screen for hTAAR1 agonist project, cell-based, fluorescence, CHO-Ga16 parental line | shares compounds with TAAR1 ag | Fluo-8 calcium fluorescence; normalized to maximal ATP response, DMSO zero | 50% of 2,400 active | activation, % at 3 µM | AID 651787, 2012;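 active means activation above the run cutoff, the mean activation over all tested wells plus 3 SD, cut at about 12% in these data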;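 further: 0% = DMSO wells and 100% = maximal ATP response on the peak over basal ratio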
TAAR1 desens: TAAR1 desensitization by agonist hits, confirmation, counter-screen for TAAR1 agonist project, cell-based, fluorescence, tachyphylaxis | 46% of 2,400 active | CHO RD-HGA16 hTAAR1, Fluo-8 calcium, beta-PEA response inhibition | AID 651951, 2012 | inhibition, % at 3 µM | shares compounds with TAAR1 ag;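 active means inhibition above the run cutoff, the mean inhibition of all test compounds plus 3 SD, cut at about 49% in these data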;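 further: beta-PEA stimulus applied at its EC80; loss of beta-PEA calcium signal after compound pretreatment read as receptor desensitization; 0% = DMSO with beta-PEA at EC80 and 100% = DMSO alone without agonist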
Ga16 nonsel ant: inhibition of ATP-evoked calcium response in CHO-Ga16 cells, counter-screen for TAAR1 agonist project, cell-based, fluorescence; shares compounds with TAAR1 ag; CHO-Ga16 ATP-induced calcium, Fluo-8 fluorescence; inhibition, % at 3 µM; 39% of 2,400 active;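 active means inhibition above the plate's mean compound inhibition plus 3 SD, computed per plate, cut at about 22% in these data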;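 further: 0% = EC80 ATP with DMSO and 100% = DMSO wells without ATP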
The depositor's hits bear a star; nt = no result shown.

SMILES | CHO parental Ca | GPR7 antag | OX1R antag-1 | TAAR1 ag | OX1R antag-2 | TAAR1 antag | TAAR1 ag conf | Ga16 ag counter | TAAR1 desens | Ga16 nonsel ant
COc1cc(CN2CCCCCC2)cc([N+](=O)[O-])c1O | -1.2 | -15.8 | 0.5 | 0.3 | 16.3 | -5.0 | nt | nt | nt | nt
C[C@H](CO)N1C[C@H](C)[C@@H](CN(C)C(=O)Nc2cccc(F)c2)OCc2cn(nn2)CCCC1=O | nt | nt | nt | 1.6 | nt | -7.2 | nt | nt | nt | nt
Cn1c2ccccc2c(=O)c2c(=O)n(C3CCCCC3)c(-c3ccco3)nc21 | 3.7 | 5.3 | -15.5 | 103.2* | 14.0 | -3.4 | 87.2* | 62.2* | 33.0 | 24.7*
O=C(O)C1NCCc2ccccc21 (stereo not drawn) | -13.7 | 16.0 | -6.0 | 72.0* | 7.2 | 37.8 | 67.0* | -0.3 | 24.3 | 2.1
COC(=O)c1cn(NC(=O)Cc2ccc(Cl)cc2)c(=O)c2ccccc12 | -13.2 | -9.5 | -25.7 | 11.1 | 22.5 | 13.9 | nt | nt | nt | nt
OC(c1cc(C(F)(F)F)nc2c(C(F)(F)F)cccc12)C1CCCCN1 (stereo not drawn) | 4.0 | nt | -4.9 | 67.2* | 0.7 | 50.2* | 67.5* | 43.6* | 60.4* | 53.8*
C(=NNc1nnn(Cc2ccccc2)n1)c1ccccc1 | nt | nt | nt | 53.5* | nt | 22.0 | 7.6 | 1.5 | 4.2 | 6.0
O=C(CSc1nc2[nH]ncc2c(=O)[nH]1)NCCc1ccccc1 | -8.2 | -1.2 | 12.0 | 57.3* | 2.4 | 12.1 | 28.6 | 0.0 | 12.8 | 10.1
OC(COC(c1ccc(Cl)cc1)c1ccc(Cl)cc1)CN1CCc2ccccc2C1 (stereo not drawn) | -19.7 | -11.2 | -41.2 | 81.7* | -6.1 | 24.8 | 80.9* | 2.6 | 49.3* | 13.1
CCN(CC)C(=O)C1=C(C)N(Cc2ccccc2)C(=O)C(CC(=O)NCCN2CCOCC2)C1 (stereo not drawn) | nt | nt | nt | 0.9 | nt | 8.7 | nt | nt | nt | nt
NC(Cc1ccc(F)cc1)c1csc(Nc2ccc(C(F)(F)F)cn2)n1 (stereo not drawn) | nt | nt | nt | 74.2* | nt | 45.5 | 49.3* | 27.1* | 38.0 | 34.9*
COC(=O)C1=C(C)N(Cc2ccc(C(F)(F)F)cc2)C(=NCc2cccc(C(F)(F)F)c2)NC1c1ccccc1C(F)(F)F (stereo not drawn) | nt | nt | nt | 0.3 | nt | -19.4 | nt | nt | nt | nt
Cc1cc(N/N=C/c2ccccc2)nc(NCc2ccccc2)n1 | -9.1 | 5.4 | -14.0 | 50.5* | 22.0 | 27.7 | 62.7* | 17.0* | 39.2 | 17.6
CC1=C(C(=O)N(C(C)C)C(C)C)CC(CC(=O)NCCN2CCOCC2)C(=O)N1Cc1ccccc1 (stereo not drawn) | nt | nt | nt | 0.6 | nt | 5.5 | nt | nt | nt | nt
O=C(NCc1cccc(C(F)(F)F)c1)c1ccc2nc([C@@H]3O[C@H](CO)[C@@H](O)[C@H]3O)[nH]c2c1 | nt | nt | nt | 2.3 | nt | -5.6 | nt | nt | nt | nt
CCOc1ccc(-c2c(C(=O)N/N=C(\C)c3cccs3)nnn2-c2nonc2N)cc1 | -14.7 | -1.3 | -18.4 | 85.3* | 19.0 | -10.2 | 98.4* | 63.3* | 18.7 | 6.8
COc1ccc2oc(C(=O)OCC(=O)NCc3ccccc3OC)c(C)c2c1 | 56.1* | nt | -4.0 | 69.9* | 11.1 | 91.2* | 22.8 | 4.7 | 51.8* | 15.5
